Source: the EternaBench riboswitch data

System: MS2 coat protein
Test: apparent Kd, MS2 coat protein; higher = weaker binding; RNA-MaP array; FMN 200 µM where present
Summary of the method: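 Stalled E. coli RNA polymerase transcribed each design on Illumina sequencing-chip clusters. The clusters were titrated with SNAP-549-labelled MS2 coat protein, starting at 0.7 or 1.5 nM and doubling up to 3 µM, first without ligand and then with constant ligand, in 100 mM Tris-HCl pH 7.5, 80 mM KCl, 4 mM MgCl2, BSA, DTT, yeast tRNA and Tween-20. Green signal was normalised to red-channel RNA signal and to the control-cluster median Fmax. The apparent Kd is the median of filtered binding-curve fits made for each cluster.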

[1] = designed as: OFF switch for flavin mononucleotide, no ligand
[2] = ligand present: flavin mononucleotide, designed as: OFF switch for flavin mononucleotide
[3] = designed as: ON switch for flavin mononucleotide, no ligand
[4] = ligand present: flavin mononucleotide, designed as: ON switch for flavin mononucleotide

| Sequence | apparent Kd [1] [nM] | apparent Kd [2] [nM] | apparent Kd [3] [nM] | apparent Kd [4] [nM] |
| --- | --- | --- | --- | --- |
| CGUACUCAAAGAGUACCAAUACGAACAUGAGGAUCACCCAUGUAGGAUAUGCUACUCAAAGAGUAGCAGAAGGACAUGUGCCUA | 19.3 | 73.2 | – | – |
| CAGCCCUGAGGAUAUCCAUCCUUGUACAUGAGGAUCACCCAUGUUCUCCUCUGGGCUUUGGGAGAAGGCAGGUAUC | 59.6 | 58.7 | – | – |
| GUAGAGAUUACAUGAGGAUCACCCAUGUCAGAACGGGUAAUCAGAAGGUAUUAUUAGAGAGAGGGUAAGGAUAUGAUUUUUUAU | – | – | 634 | 438 |
| AUUUAUGGCCAGAAGGACAUGAGGAUCACCCAUGUAGGAUAUGGACGAUUUUGCUCGGCGGUUUGUUUACGAAGCACCGGUGGU | – | – | 12.8 | 6.91 |
| AAGAAGUCAGGAUAUCCUGCUCGUCACUUGCGUGAUGAGUAGGAGAAGGGACAUGAGGAUCACCCAUGUAAAGC | 46.4 | 43.1 | – | – |
| GGUGCAUAUGAGAAGGCGAUCAUGAAACAUGAUCGAGGAUAUCAUGUAAACAUGAGGAUCACCCAUGUAUGGGAAUAAUGCACC | – | – | 112 | 10.4 |
| AAGCAACAUGAGGAUCACCCAUGUAGCAGGGUCAGAGGAUAUUUGAGCUUGGCGAGGGUUAAAGAAGGUUGAUAUC | – | – | 38.8 | 43.6 |
| GUUAGUUAAGGAUAUACUGGGAGCUGCGGCGUCUCGCCGCAACAUGAGGAUCACCCAUGUAGAAGGUGACCGUU | 640 | 285 | – | – |
| AAGUCGAGUGUGAGGAUAUUGACCGGACGACCCAUCGAGAAGGCACAUGAGGAUCACCCAUGUGAUUCAGCUCA | 17 | 23 | – | – |
| GGUCCACAUGAGGAUCACCCAUGUUAGGAUAUCUCGCCCGAGUCGUUAUGGGCCGGGCAGAGAAGGAAUGUGAA | 21.7 | 20.2 | – | – |
| GUAGCAUACCGAGGAUAUUCUAACCGGAAACGGACAUGAGGAUCACCCAUGUGGCGAAAGCCUUGGGAGAAGGCGGAAUGCUAC | – | – | 12.3 | 12.8 |
| GGAUAGAACAGAGGAUAUACGUGCUAGAGAUACUAGCAAAAUUUCCUCACAUGAGGAUCACCCAUGUAGAAGGCUGUCCUAUCG | 11.8 | 208 | – | – |
| UAAUAAAACGAUCGGCGAUCCAUACAUGAGGAUCACCCAUGUAGAAGGGACUCUACAAAGUAGAGUCAGGAUAUACAAGAUCGA | 10 | 124 | – | – |
| GUCAGCUCGUGAGGAUAUACAAGACUGCUUCGGCAGUGUAUUAAGAUCACAUGAGGAUCACCCAUGUAGAAGGCACGAGCUGAU | 8.12 | 79.6 | – | – |
| AACAAACAUGAGGAUCACCCAUGUAAGGAUAUACGAAACAAACAAACAAACAAACAAAGUAGAAGGUACAGGAA | 19.4 | 18.3 | – | – |
| UUUGCAUUCCGAGGAUAUUCAUAUAAUAACUACACAUGAGGAUCACCCAUGUGGCGAUAGCCUAGGGAGAAGGCGGUUUGCUUU | – | – | 22.8 | 21.3 |
| AUGGUGCAGGUACAGGAUAUGUUGCUCGUAACAUGAGGAUCACCCAUGUACCUAUGAGAUUAAAUGCAGAAGGGUGCACACCAAA | – | – | 538 | 20.6 |
| UGGACCGAGCUAUCGGUUGACUGGGAGGAUAUGACAUGAGGAUCACCCAUGUGGGAUCUAAAUUGUCAGAAGGCUCGAUCUGGG | 258 | 257 | – | – |
| CAGUACUGAGGAUAUACAUGAGGAUCACCCAUGUGCUUUAGCUAGGAUACUAGCAUUAGUAGAAGGCAGUACUG | 12.3 | 21.5 | – | – |
| AAAAAAAAAAGCUAGGAUAUCCAAAAAAAAACAUGAGGAUCACCCAUGUAAAAAAAAAAAAAAUGGGAGAAGGAGCAAAAAAAAAA | – | – | 52.4 | 26.9 |
| GAUACACAUGAGGAUCACCCAUGUUAGGAUAUUAGCGGGAAAGCUGUCAAAACGCCGAUGAGAAGGAACAGGAG | 40.6 | 31.4 | – | – |
| AUCCUACAUGAGGAUCACCCAUGUGACGCCUCAAUAGGAUAUGCGUGUGCCUUGGCGCAUGCAGAAGGAUUGAAGC | – | – | 285 | 48.1 |
| GUACUUGUGCAGAAGGGCAUUGAAUUAGGUUUUUAGGUUGAUCAGAAAUGCAGGAUAUGUUAAACAUGAGGAUCACCCAUGUAC | – | – | 66.3 | 13.7 |
| GGAGAACAUGAGGAUCACCCAUGUGGAUGGGCGCUAGGAUAUGCGAGAGGGUGGAGAGAAGCAGAAGGAGUGGAUA | – | – | 62.2 | 54.5 |

| Sequence | apparent Kd [1] [nM] | apparent Kd [2] [nM] | apparent Kd [3] [nM] | apparent Kd [4] [nM] |
| --- | --- | --- | --- | --- |
| AAGAAAGAAACGCAGGAUAUGCAAAACAAAACAUGAGGAUCACCCAUGUCAAACAAACAAACAAAGCAGAAGGGCGAAAGAAAGAA | – | – | 23.1 | 16.4 |
| AAUAAACUCACAGGAUAUAGCAUCGUCGGUAUGAACUUAAAGACGACGAUGCUAGAAGGGUGACCACAUGAGGAUCACCCAUGU | – | – | 903 | 114 |
| AUUUAAAUGUCAGGAUAUGUUAGUUUAUACAUAGUAGAAGGGAUAAUUAUACUCAUGUACAUGAGGAUCACCCAUGUUAAAUCA | – | – | 212 | 98.5 |
| CACAAUCUAUCUGAGGAUAUCAUGAAAAAAACAUGAGGAUCACCCAUGUGCAGGAAAACUGCAUAUGAGAAGGCAGAUAGAUUGG | – | – | 658 | 28.3 |
| AAUUUAAUACAUGAGGAUCACCCAUGUAAUACUUGUAAGAUCAAGGAUAUCAGCUCGUUUAGAGCUGAGAAGGUGAUCACAUGU | – | – | 58.2 | 198 |
| AGGUCAACCACAGGAUAUGGCUAGCAUAGCUAGCCAGAAGGGUGGUCGUAACCAUGUAAAUACAUGAGGAUCACCCAUGUAUCC | – | – | 235 | 66.5 |
| GUUUAGUGAGGAUAUGUGGCAUCGCUCGAGCGCGGUCGGCUACAGAAGGCACAUGAGGAUCACCCAUGUUUCUC | 41.8 | 471 | – | – |
| ACAUGAGGAUCACCCAUGUGAGGAUCACCCAUGUUAUAUUUCAGAAGGCUCGUUUGUUUGAGGAGAGAGGAUAUGGAAUAUAGG | 127 | 84.7 | – | – |
| CCAGAGACAUAAGGAUAUCGAGUGGAUAACACUCGAGAAGGUAUGUGAAAACAUGAGGAUCACCCAUGUGAUCAAUACUCUGGA | – | – | 20.1 | 20.4 |
| CUUUUGUGAGGAUAUCAGUAGUAAUAAUAUAAAAUUACUACUGAGAAGGCACAUGAGGAUCACCCAUGUUCCUC | 37.2 | 185 | – | – |
| CAUCAUCAAGUGAGGAUAUCGUCAAAUCAAUCAAACGAGAAGGCACAUGAGGAUCACCCAUGUCGACUCAUCAA | 18.3 | 24.9 | – | – |
| CGAUGACUGGUGAGGAUAUCGUGUUCGAAAGAACGUGAGAAGGCACAUGAGGAUCACCCAUGUGAUCCUCAUCG | 29.8 | 206 | – | – |
| GGUACCUUUACAGGAUAUGCUAGGGUUUCCUUAGCAGAAGGGUGAUACAUGAGGAUCACCCAUGUGGUGCCAGGGCGUGAGCCC | – | – | 117 | 341 |
| GGAUUUCCUGAGGAUAUUGUAUCACCUGAUUGAUAAGAAGGCAGAACAUGAGGAUCACCCAUGUGGGUAUUCGG | 92.9 | 88.4 | – | – |
| CCUGCACAUGAGGAUCACCCAUGUUAGGAUAUCUCGCCGUCGGCUUGCCGACGGUAUUAGAGAAGGGACAAGGG | 34.7 | 45.5 | – | – |
| CUCUUGUCAGGAUAUACGUACGCUUCGGCGGCGAGGAUCAUGUAGAAGGGACAUGAGGAUCACCCAUGUUAGAC | 41.6 | 44 | – | – |
| ACAUGAGGAUCACCCAUGUUAAACGAGGAUAUAUGACUGCACAUGAGGUUCACCCAUGUUCUGCCGUAGAAGGUGUAAAUAAUU | – | – | 43.3 | 42.8 |
| AUCAGCUCGUCAGGAUAUACGUCACUGCGUCAGCGGUGUGGUAAGAUCACAUGAGGAUCACCCAUGUAGAAGGGACGAGCUGAU | 13.6 | 232 | – | – |
| GGAGACCUCACAGGAUAUGCUGGACUUUGUCCAGCAGAAGGGUGAAAACAUGAGGAUCACCCAUGUAUGGUCUCCAAAUUUAAU | – | – | 183 | 13.7 |
| CCAAGCUGUGUGAGGAUAUGCUGAACCUUGGUUCAGCAGAAGGCACAUGAGGAUCACCCAUGUGAAGAGCUUGG | 17.3 | 69.3 | – | – |
| AGCAUGUGAGGAUAUGCGGACUCCGGUAAAUCUGAAGUCCAGUAGAAGGCACAUGAGGAUCACCCAUGUGAGAU | 43 | 110 | – | – |
| UCAUAAUAGAUCCUAUUUAUCUACAUGAGGAUCACCCAUGUGCAGGAUAUGCUAAAAUUAAAAUAGCAGAAGGGCAAUAUCAGC | 109 | 365 | – | – |
| AUAUAAUAUCAGGAUAUGACUAGCUGCGGCUAGUCAGAAGGGAUGACAUGAGGAUCACCCAUGUGAUCAUAUAU | 33.2 | 151 | – | – |
| AAGAGGCUAGGAUAUACAUGAGGAUCACCCAUGUGAGGGCACGGCCGGCGCGUGGCCGGUAGAAGGAGUCAAAA | 21.3 | 22.6 | – | – |
